Data published in ChEMBL document CHEMBL5661979, “Pharmacological inhibition of BMK1 suppresses tumor growth through promyelocytic leukemia protein” (Cancer Cell, 2010).

How the values were obtained:
[1] = target: T1, STE20-related kinase adapter protein beta (Homo sapiens) (UniProt Q9C0K7); assay: Inhibition of ALS2CR2 in human HeLa cells lysate at 50 uM pre incubated for 15 mins followed by ADP acyl phosphate probe addition and measured after 10 mins by LC-MS/MS analysis relative to control; type: subcellular; conditions: time 25.0 min
T1 sequence (whole entry): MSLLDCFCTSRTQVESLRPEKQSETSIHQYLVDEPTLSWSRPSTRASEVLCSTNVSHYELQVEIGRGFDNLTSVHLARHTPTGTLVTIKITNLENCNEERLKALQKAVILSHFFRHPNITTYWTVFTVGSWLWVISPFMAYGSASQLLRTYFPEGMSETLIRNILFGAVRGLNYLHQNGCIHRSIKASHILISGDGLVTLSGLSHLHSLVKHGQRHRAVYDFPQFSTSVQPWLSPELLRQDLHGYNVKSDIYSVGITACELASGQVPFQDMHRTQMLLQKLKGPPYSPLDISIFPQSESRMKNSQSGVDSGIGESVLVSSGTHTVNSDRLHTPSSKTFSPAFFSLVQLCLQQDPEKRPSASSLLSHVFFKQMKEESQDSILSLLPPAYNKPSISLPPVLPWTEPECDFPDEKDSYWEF
Method in brief: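 HeLa cell lysates (5 mg/mL total protein) were preincubated with inhibitor at 0, 0.8, 2, 10 or 50 μM for 15 min. ATP or ADP acylphosphate probe was then added (5 μM final) for 10 min, and reactions were stopped with urea. Up to four fragment ions per kinase probe-peptide were quantified by targeted MS. % inhibition was taken relative to untreated lysate. Run in duplicate.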

[2] = target: Macrophage-stimulating protein receptor (Homo sapiens, UniProt Q04912); assay: Inhibition of RON in human HeLa cells lysate at 10 uM pre incubated for 15 mins followed by ADP acyl phosphate probe addition and measured after 10 mins by LC-MS/MS analysis relative to control; type: subcellular; conditions: time 25.0 min
[3] = target: Phosphatidylinositol 4-kinase beta (Homo sapiens, UniProt Q9UBF8); assay: Inhibition of PIK4CB in human HeLa cells lysate at 10 uM pre incubated for 15 mins followed by ATP acyl phosphate probe addition and measured after 10 mins by LC-MS/MS analysis relative to control; type: subcellular; conditions: time 25.0 min
[4] = target: Interferon-induced, double-stranded RNA-activated protein kinase (Homo sapiens, UniProt P19525); assay: Inhibition of PKR in human HeLa cells lysate at 10 uM pre incubated for 15 mins followed by ATP acyl phosphate probe addition and measured after 10 mins by LC-MS/MS analysis relative to control; type: subcellular; conditions: time 25.0 min
[5] = target: Mitogen-activated protein kinase kinase kinase 11 (Homo sapiens, UniProt Q16584); assay: Inhibition of MLK3 in human HeLa cells lysate at 50 uM pre incubated for 15 mins followed by ATP acyl phosphate probe addition and measured after 10 mins by LC-MS/MS analysis relative to control; type: subcellular; conditions: time 25.0 min
[6] = Toxicity in C57Bl/6 mouse assessed as effect on alkaline phosphatase level at 50 mg/kg, ip for 14 days (reference value: 51 U/L); type: organism-based; conditions: in vivo, 336 h, time 14 day
[7] = target: Glycogen synthase kinase-3 beta (Homo sapiens, UniProt P49841); assay: Inhibition of GSK3B isoform 2 in human HeLa cells lysate at 2 uM pre incubated for 15 mins followed by ADP acyl phosphate probe addition and measured after 10 mins by LC-MS/MS analysis relative to control; type: subcellular; conditions: time 25.0 min
[8] = target: Mixed lineage kinase domain-like protein (Homo sapiens, UniProt Q8NB16); assay: Inhibition of MLKL in human HeLa cells lysate pre incubated for 15 mins followed by ATP acyl phosphate probe addition and measured after 10 mins by LC-MS/MS analysis; type: subcellular
[9] = target: Phosphatidylinositol 3-kinase catalytic subunit type 3 (Homo sapiens, UniProt Q8NEB9); assay: Inhibition of PIK3C3 in human HeLa cells lysate at 10 uM pre incubated for 15 mins followed by ATP acyl phosphate probe addition and measured after 10 mins by LC-MS/MS analysis relative to control; type: subcellular; conditions: time 25.0 min
[10] = target: T2, Phosphatidylinositol 5-phosphate 4-kinase type-2 alpha (Homo sapiens) (UniProt P48426); assay: Inhibition of PIP5K2A LIP site in human HeLa cells lysate at 10 uM pre incubated for 15 mins followed by ADP acyl phosphate probe addition and measured after 10 mins by LC-MS/MS analysis relative to control; type: subcellular; conditions: time 25.0 min
T2 sequence (whole entry): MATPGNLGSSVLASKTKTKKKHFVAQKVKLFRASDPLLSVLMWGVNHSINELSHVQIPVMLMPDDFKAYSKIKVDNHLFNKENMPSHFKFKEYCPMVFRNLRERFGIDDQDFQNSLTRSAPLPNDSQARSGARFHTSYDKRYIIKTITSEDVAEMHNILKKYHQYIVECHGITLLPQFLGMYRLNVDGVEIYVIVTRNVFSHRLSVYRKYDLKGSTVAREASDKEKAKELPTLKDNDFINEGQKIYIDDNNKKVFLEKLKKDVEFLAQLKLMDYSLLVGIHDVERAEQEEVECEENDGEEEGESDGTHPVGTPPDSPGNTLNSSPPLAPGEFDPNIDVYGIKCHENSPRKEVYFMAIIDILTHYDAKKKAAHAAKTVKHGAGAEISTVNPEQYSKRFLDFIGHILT

[11] = target: Serine/threonine-protein kinase WNK1 (Homo sapiens, UniProt Q9H4A3); assay: Inhibition of Wnk1 in human HeLa cells lysate at 50 uM pre incubated for 15 mins followed by ATP acyl phosphate probe addition and measured after 10 mins by LC-MS/MS analysis relative to control; type: subcellular; conditions: time 25.0 min
[12] = Inhibition of HGK/MINK/TNIK in human HeLa cells lysate pre incubated for 15 mins followed by ATP acyl phosphate probe addition and measured after 10 mins by LC-MS/MS analysis; type: subcellular
[13] = target: Calcium/calmodulin-dependent protein kinase type II subunit delta (Homo sapiens, UniProt Q13557); assay: Inhibition of CAMK2d in human HeLa cells lysate at 50 uM pre incubated for 15 mins followed by ATP acyl phosphate probe addition and measured after 10 mins by LC-MS/MS analysis relative to control; type: subcellular; conditions: time 25.0 min
Method in brief: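 KiNativ-type profiling in HeLa lysate (5 mg/mL total protein). Lysate preincubated 15 min with inhibitor at 50, 10, 2, 0.8 or 0 μM, then ATP or ADP acylphosphate probe added (5 μM final) for 10 min. Reaction stopped with urea and analysed by targeted MS, using up to four fragment ions per kinase peptide-probe conjugate. % inhibition calculated against untreated lysate. Duplicate reactions.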

[14] = target: Mitogen-activated protein kinase 14 (Homo sapiens, UniProt Q16539); assay: Inhibition of p38a in human HeLa cells lysate at 2 uM pre incubated for 15 mins followed by ATP acyl phosphate probe addition and measured after 10 mins by LC-MS/MS analysis relative to control; type: subcellular; conditions: time 25.0 min
[15] = target: Mitogen-activated protein kinase kinase kinase 1 (Homo sapiens, UniProt Q13233); assay: Inhibition of MAP3K1 in human HeLa cells lysate at 10 uM pre incubated for 15 mins followed by ADP acyl phosphate probe addition and measured after 10 mins by LC-MS/MS analysis relative to control; type: subcellular; conditions: time 25.0 min
[16] = target: Cyclin-dependent kinase 11B (Homo sapiens, UniProt P21127); assay: Inhibition of PITSLRE in human HeLa cells lysate at 2 uM pre incubated for 15 mins followed by ATP acyl phosphate probe addition and measured after 10 mins by LC-MS/MS analysis relative to control; type: subcellular; conditions: time 25.0 min
Cyclin-dependent kinase 11B, sequence (P21127 whole entry): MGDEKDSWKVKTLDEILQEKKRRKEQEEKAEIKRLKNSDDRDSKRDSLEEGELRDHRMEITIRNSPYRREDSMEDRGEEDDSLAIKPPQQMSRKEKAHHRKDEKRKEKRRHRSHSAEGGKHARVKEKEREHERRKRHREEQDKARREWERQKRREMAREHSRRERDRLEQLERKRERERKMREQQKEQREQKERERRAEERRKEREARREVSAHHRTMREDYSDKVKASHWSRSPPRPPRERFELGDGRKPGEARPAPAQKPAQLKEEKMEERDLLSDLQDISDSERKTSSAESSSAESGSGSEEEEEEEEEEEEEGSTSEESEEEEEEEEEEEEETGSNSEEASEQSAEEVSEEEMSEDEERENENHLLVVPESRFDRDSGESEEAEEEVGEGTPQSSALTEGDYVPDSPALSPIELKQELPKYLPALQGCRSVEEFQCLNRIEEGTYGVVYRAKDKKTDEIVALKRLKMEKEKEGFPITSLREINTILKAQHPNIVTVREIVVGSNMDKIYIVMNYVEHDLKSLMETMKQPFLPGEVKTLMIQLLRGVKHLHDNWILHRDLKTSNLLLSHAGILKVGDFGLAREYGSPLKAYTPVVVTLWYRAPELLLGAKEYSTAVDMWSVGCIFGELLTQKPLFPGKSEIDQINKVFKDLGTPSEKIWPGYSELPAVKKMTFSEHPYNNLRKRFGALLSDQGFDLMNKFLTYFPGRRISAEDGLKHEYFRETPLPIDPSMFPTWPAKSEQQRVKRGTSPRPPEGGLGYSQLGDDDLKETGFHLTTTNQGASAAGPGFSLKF

Calcium/calmodulin-dependent protein kinase type II subunit delta, sequence (Q13557 whole entry, the tested form may be a part): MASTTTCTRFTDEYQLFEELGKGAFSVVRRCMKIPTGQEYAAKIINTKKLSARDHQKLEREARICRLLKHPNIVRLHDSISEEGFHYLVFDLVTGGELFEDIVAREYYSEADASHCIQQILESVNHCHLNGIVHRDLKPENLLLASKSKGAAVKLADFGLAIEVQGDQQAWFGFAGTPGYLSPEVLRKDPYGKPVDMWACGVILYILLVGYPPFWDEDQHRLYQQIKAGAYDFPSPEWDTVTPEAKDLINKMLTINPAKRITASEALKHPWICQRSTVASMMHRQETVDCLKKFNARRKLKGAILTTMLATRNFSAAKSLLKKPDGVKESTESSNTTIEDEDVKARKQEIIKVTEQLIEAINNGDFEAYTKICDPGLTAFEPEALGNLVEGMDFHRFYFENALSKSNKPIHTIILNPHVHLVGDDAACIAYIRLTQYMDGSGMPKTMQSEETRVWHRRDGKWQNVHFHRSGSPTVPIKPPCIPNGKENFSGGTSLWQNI
Glycogen synthase kinase-3 beta, sequence (P49841 whole entry, looked up, the tested form may be a part, canonical isoform): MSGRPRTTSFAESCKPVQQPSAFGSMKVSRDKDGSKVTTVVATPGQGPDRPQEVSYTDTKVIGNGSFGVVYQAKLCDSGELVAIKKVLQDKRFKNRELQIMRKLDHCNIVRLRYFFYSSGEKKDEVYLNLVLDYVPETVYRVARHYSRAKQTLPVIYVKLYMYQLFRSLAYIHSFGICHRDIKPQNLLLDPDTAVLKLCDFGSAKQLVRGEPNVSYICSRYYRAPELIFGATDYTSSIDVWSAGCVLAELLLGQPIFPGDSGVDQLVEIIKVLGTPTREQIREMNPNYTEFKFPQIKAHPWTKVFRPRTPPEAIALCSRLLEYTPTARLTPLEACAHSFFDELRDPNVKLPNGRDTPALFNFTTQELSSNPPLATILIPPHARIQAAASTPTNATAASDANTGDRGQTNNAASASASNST
Mitogen-activated protein kinase 14, sequence (Q16539 whole entry): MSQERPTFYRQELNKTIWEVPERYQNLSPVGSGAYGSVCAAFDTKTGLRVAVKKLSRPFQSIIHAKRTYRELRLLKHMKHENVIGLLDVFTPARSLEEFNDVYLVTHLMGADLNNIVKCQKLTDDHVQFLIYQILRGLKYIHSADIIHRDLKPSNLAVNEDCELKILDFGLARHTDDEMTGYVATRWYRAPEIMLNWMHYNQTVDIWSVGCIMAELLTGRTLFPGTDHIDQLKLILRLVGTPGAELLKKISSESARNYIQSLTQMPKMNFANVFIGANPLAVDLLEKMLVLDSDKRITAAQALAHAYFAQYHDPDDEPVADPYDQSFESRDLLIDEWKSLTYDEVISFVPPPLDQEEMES
Macrophage-stimulating protein receptor, sequence (Q04912 25-304 limits assumed): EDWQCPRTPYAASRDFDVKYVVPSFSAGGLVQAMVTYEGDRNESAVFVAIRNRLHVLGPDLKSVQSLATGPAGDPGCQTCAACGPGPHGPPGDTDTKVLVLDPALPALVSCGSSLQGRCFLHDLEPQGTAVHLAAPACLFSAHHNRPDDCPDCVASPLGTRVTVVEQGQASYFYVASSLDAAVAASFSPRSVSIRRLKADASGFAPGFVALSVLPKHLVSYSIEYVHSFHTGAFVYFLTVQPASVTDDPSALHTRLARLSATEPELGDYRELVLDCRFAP
Macrophage-stimulating protein receptor, sequence (Q04912 310-1400 limits assumed): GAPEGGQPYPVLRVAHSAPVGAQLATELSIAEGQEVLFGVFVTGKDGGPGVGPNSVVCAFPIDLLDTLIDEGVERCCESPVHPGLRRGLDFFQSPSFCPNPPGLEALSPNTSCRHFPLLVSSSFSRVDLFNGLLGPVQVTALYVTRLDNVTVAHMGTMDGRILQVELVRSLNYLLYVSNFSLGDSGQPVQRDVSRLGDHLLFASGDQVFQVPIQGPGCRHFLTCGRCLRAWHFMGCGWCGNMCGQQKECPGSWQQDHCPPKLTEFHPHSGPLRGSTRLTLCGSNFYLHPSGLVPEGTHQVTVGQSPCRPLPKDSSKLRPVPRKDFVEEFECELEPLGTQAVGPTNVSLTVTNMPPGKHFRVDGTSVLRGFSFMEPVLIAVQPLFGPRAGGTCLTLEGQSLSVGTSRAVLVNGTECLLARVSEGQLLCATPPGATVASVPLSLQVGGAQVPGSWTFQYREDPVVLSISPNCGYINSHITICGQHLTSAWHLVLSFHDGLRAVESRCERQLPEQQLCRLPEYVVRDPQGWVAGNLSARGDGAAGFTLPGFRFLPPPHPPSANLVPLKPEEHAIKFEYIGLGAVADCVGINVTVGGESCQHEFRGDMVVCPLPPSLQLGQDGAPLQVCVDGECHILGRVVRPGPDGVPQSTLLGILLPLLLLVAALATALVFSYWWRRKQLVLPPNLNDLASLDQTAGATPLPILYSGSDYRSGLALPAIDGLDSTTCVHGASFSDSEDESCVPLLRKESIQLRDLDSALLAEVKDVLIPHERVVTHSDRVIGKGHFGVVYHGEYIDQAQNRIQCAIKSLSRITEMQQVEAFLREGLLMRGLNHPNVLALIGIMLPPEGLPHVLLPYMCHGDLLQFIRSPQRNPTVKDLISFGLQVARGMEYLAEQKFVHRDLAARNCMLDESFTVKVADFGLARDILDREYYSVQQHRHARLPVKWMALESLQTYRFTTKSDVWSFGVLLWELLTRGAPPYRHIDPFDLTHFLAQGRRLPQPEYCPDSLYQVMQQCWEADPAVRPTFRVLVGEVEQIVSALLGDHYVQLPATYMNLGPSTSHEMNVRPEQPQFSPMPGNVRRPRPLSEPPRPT
Mixed lineage kinase domain-like protein, sequence (Q8NB16 whole entry, the tested form may be a part): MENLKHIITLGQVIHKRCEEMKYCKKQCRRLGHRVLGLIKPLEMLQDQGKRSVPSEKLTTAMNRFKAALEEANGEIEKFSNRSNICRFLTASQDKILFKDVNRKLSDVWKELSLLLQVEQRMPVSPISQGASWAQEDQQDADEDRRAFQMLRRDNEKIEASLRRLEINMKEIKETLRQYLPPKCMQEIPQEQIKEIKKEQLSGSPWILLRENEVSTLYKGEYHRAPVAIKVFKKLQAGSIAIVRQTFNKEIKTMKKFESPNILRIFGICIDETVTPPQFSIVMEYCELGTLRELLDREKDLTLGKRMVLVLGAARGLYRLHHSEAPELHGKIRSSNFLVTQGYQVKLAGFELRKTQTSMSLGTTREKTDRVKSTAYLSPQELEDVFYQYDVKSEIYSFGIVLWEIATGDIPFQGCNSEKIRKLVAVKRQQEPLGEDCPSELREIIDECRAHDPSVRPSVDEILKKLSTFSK
Interferon-induced, double-stranded RNA-activated protein kinase, sequence (P19525 whole entry): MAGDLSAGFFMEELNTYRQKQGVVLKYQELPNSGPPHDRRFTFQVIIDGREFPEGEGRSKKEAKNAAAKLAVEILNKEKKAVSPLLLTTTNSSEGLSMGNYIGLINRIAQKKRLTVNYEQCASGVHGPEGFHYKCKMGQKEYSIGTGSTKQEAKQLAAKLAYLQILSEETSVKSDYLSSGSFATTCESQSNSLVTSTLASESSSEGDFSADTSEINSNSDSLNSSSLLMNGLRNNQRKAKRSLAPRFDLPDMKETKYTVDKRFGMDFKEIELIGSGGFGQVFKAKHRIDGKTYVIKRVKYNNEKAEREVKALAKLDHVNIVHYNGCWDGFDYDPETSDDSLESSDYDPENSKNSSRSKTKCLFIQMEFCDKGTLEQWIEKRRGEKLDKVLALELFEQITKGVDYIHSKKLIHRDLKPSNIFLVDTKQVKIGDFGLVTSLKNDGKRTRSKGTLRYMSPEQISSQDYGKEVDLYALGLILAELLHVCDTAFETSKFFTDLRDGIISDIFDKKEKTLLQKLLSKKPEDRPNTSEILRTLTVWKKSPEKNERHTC

## CCOc1cc(N2CCC(O)CC2)ccc1Nc1ncc2c(n1)N(C)c1ccccc1C(=O)N2C
[1]
  inhibition: 12.7%
[2]
  inhibition: 24.9%
[3]
  inhibition: 25.8%
[4]
  inhibition: -2.3%
[5]
  inhibition: -7.8%
[6]
  Activity: 235 U/L
[7]
  inhibition: 18.5%
[8]
  IC50: > 50 µM
[9]
  inhibition: -4.3%
[10]
  inhibition: -2.5%
[11]
  inhibition: -9.5%
[12]
  IC50: > 50 µM
[13]
  inhibition: 40.8%
[14]
  inhibition: 3.8%
[15]
  inhibition: 15.9%
[16]
  inhibition: 4.9%
